Results published in ChEMBL document CHEMBL1123621, “Total synthesis and biological evaluation of structural analogues of compactin and dihydromevinolin” (J Med Chem, 1987).

Target: T1, 3-hydroxy-3-methylglutaryl-coenzyme A reductase (Rattus norvegicus, UniProt P51639)
T1 sequence (P51639 whole entry): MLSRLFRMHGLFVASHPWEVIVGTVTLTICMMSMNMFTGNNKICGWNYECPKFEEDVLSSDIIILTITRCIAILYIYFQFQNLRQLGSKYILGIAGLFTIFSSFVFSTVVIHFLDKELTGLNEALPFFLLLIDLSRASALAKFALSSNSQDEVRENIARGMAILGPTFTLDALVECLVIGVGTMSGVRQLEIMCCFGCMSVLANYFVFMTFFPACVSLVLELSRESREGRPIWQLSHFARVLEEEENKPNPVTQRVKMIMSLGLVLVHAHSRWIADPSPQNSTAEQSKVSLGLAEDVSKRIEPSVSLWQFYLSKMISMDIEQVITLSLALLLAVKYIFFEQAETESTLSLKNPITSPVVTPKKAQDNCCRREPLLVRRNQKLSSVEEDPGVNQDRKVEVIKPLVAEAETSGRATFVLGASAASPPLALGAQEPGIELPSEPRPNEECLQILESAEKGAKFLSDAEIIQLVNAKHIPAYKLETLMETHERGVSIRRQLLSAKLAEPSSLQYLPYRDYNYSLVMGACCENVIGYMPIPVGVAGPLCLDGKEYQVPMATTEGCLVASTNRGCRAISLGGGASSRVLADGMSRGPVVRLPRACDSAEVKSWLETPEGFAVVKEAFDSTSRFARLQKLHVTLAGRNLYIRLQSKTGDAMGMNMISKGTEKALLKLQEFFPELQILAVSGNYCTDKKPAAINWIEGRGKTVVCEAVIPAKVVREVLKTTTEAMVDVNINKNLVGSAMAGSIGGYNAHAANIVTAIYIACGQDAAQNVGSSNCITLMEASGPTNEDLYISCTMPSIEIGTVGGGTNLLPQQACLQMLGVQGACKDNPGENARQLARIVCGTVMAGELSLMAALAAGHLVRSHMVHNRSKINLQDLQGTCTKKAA
Experiment: Binding affinity against HMG-CoA reductase in rat liver microsomes
Parameters: species or system Microsome
Details: not given
Outline: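 Rat liver microsomes (Edwards preparation, stored at -78 °C), 1.3 mg (0.068 mg protein) per 500 μL assay; 150 mM phosphate pH 6.8, 180 mM KCl, 16 mM Na2EDTA, 9 mM DTT, 10.0 mM glucose 6-phosphate, 2.1 mM NADP, 2 U G6P dehydrogenase, 20 μM (R,S)-[3-14C]HMG-CoA; lactones preincubated 30 min at 37 °C for ring opening; inhibitors in DMSO; KOH stop; four concentrations in duplicate; I50 extrapolated from %inhibition vs log concentration.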

| Ki | Compound |
| --- | --- |
| 0.0014 µM | CC[C@H](C)C(=O)O[C@H]1CCC=C2C=C[C@H](C)[C@H](CC[C@@H]3C[C@@H](O)CC(=O)O3)[C@H]21 [MEVASTATIN] |

Target: T1, 3-hydroxy-3-methylglutaryl-coenzyme A reductase
Experiment: Inhibition of HMG-CoA reductase in rat liver microsomes
Parameters: species or system Microsome
Details: read-out: I50
Outline: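 Rat liver microsomes (0.068 mg protein) in 150 mM phosphate pH 6.8, 180 mM KCl, 16 mM EDTA, 9 mM DTT, 10.0 mM glucose 6-phosphate, 2.1 mM NADP, G6P dehydrogenase, 20 μM (R,S)-[3-14C]HMG-CoA. Lactones were preincubated 30 min at 37 °C for ring opening. Inhibitors were given in DMSO. Reaction stopped with KOH; initial mevalonate rate measured. Four concentrations over four log units, in duplicate; I50 extrapolated from %inhibition vs log concentration.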

| IC50 | Compound |
| --- | --- |
| 10 µM | CC[C@H](C)C(=O)O[C@@H]1CCC=C2C=C[C@@H](C)[C@@H](CC[C@@H]3C[C@@H](O)CC(=O)O3)[C@@H]21 |
| 2 µM | CC[C@H](C)C(=O)O[C@H]1CCC=C2C=C[C@H](C)[C@H](CC[C@H]3C[C@H](O)CC(=O)O3)C21 (some centres not stated) |
| 0.63 µM | CC[C@H](C)C(=O)O[C@H]1CCC=C2C=C[C@H](C)[C@H](COC(=O)C[C@@H](O)CC(=O)O)[C@H]21 |
| 7.1 µM | CC[C@H](C)C(=O)O[C@H]1CCC=C2C=C[C@H](C)[C@H](COC(=O)CCCC(=O)O)C21 (some centres not stated) |
| 0.0016 µM | CC[C@H](C)C(=O)O[C@H]1C[C@@H](C)C[C@@H]2C=C[C@H](C)[C@H](CC[C@@H]3C[C@@H](O)CC(=O)O3)C12 (some centres not stated) |
| 25 µM | CC[C@H](C)C(=O)O[C@@H]1CCC=C2C=C[C@@H](C)[C@@H](COC(=O)C[C@H](O)CC(=O)O)[C@@H]21 |
| 5 µM | CC[C@H](C)C(=O)O[C@H]1CCC=C2C=C[C@H](C)[C@H](COC(=O)C[C@H](O)CC(=O)O)[C@H]21 |
| 4 µM | CC[C@H](C)C(=O)O[C@H]1CCC=C2C=C[C@H](C)[C@H](CC[C@@H]3C[C@H](O)CC(=O)O3)C21 (some centres not stated) |
| > 25 µM | CC[C@H](C)C(=O)O[C@@H]1CCC=C2C=C[C@@H](C)[C@@H](COC(=O)C[C@@H](O)CC(=O)O)[C@@H]21 |
| 110 µM | CC[C@H](C)C(=O)O[C@@H]1CCC=C2C=C[C@@H](C)[C@@H](COC(=O)CCCC(=O)O)[C@@H]21 |
| 0.013 µM | CC[C@H](C)C(=O)O[C@H]1CCC=C2C=C[C@H](C)[C@H](CC[C@@H]3C[C@@H](O)CC(=O)O3)[C@H]21 [MEVASTATIN] |
| 0.32 µM | CC[C@H](C)C(=O)O[C@H]1C[C@@H](C)C[C@@H]2C=C[C@H](C)[C@H](/C=C/C(=O)C[C@@H](O)CC(=O)O)C12 (some centres not stated) |
| 2 µM | CC[C@H](C)C(=O)O[C@H]1CCC=C2C=C[C@H](C)[C@H](CC[C@H]3C[C@@H](O)CC(=O)O3)C21 (some centres not stated) |
| 0.032 µM | CC[C@H](C)C(=O)O[C@H]1CCC=C2C=C[C@H](C)[C@H](CCC(=O)C[C@@H](O)CC(=O)O)[C@H]21 |
| 0.63 µM | CC[C@H](C)C(=O)O[C@H]1CCC=C2C=C[C@H](C)[C@H](/C=C/C(=O)C[C@@H](O)CC(=O)O)[C@H]21 |
| 79 µM | CC[C@H](C)C(=O)O[C@@H]1CCC=C2C=C[C@@H](C)[C@@H](CC[C@H]3C[C@@H](O)CC(=O)O3)[C@@H]21 |
